What was measured:
[1] = folding enthalpy; higher = less favourable; fluorescence melt of hairpins on a sequencing array, two-state fit; conditions: sodium 0.088 M
In short: (§1)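 Folding enthalpy and melting temperature were estimated with bootstrapped two-state fits and combined across four replicates by inverse-variance weighting, with fitted temperatures raised by 9.35 °C to match UV melts. The data were Cy3 fluorescence of library hairpins, with annealed Cy3 and quencher oligos, on a sequenced MiSeq flow cell in 50 mM Na-HEPES pH 8.0, 25 mM NaCl, imaged in 2.5 °C steps up to 60 °C and normalised to pre-quench Cy3 and control constructs.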

[2] = melting temperature; fluorescence melt of hairpins on a sequencing array, two-state fit, raised by 9.35 °C to match UV melts; conditions: sodium 0.088 M
In short: as §1

Sequence | folding enthalpy [1] | Tm [2]
GGCTCTCGAAAGAGGGCC (((.(((....))).))) | -39.3 kcal/mol | 64.7 °C
GACTACGAAAGTACTGTC ((((((....)))..))) | -18.5 kcal/mol | 29.9 °C
GCTTAGCCGAAAGGCAGC (((..(((....)))))) | -16.4 kcal/mol | 45.5 °C
GTTCGCGAAAGCGAAAAC ((((((....)))..))) | -9.22 kcal/mol | 47.4 °C
TATCTGAAAAGATA (((((....))))) | -11.5 kcal/mol | 29.8 °C
GAAATGGCGAAAGCCTTC (((..(((....)))))) | -7.87 kcal/mol | 23 °C
GCAGCGCGAAAGCACCGC ((.(.((....)).).)) | -21.5 kcal/mol | 41.3 °C
GATCCAATTATGGATC ((((((....)))))) | -36.5 kcal/mol | 50.4 °C
GAGCCCGAAAGGGGCCTC ((((((....)))..))) | -13.5 kcal/mol | 49.9 °C
GGAGGCGGAAACGCCTTC (.(((((....))))).) | -14.9 kcal/mol | 57.5 °C
GACAGACCGAAAGGTGTC (((..(((....)))))) | -19.5 kcal/mol | 44.3 °C
CGCGACGGAAACGTGGCG (((.(((....))).))) | -49 kcal/mol | 56.9 °C
GATCTGTAAGCAGATC ((((((....)))))) | -49.9 kcal/mol | 51.4 °C
GATCGCTTCCGCGATC ((((((....)))))) | -36 kcal/mol | 67.2 °C
GATCCATCACTGGATC ((((((....)))))) | -35.6 kcal/mol | 50.2 °C
GTACACGAAAGTGGTAC ((((((....))).))) | -17.9 kcal/mol | 47.8 °C
GGGCACCCGAAAGGGCCC (((..(((....)))))) | -36.7 kcal/mol | 58 °C
GCCTACGGAAACATAGGC (((((.(....).))))) | -28.9 kcal/mol | 40.3 °C
GATCCCTAGGGGGATC ((((((....)))))) | -34.8 kcal/mol | 60.4 °C
GATCCTGCATAGGATC ((((((....)))))) | -43.4 kcal/mol | 60.9 °C
GAATGGGGAAACCCGTTC (((.(((....))).))) | -35.5 kcal/mol | 48.2 °C
GACAGCGAAAGCTCGGTC ((((((....)))..))) | -10.6 kcal/mol | 46.8 °C
GTATACGAAAGTACTTAC ((((((....)))..))) | -13.5 kcal/mol | 31.5 °C

Sequence | folding enthalpy [1] | Tm [2]
GATCTATCATTAGATC ((((((....)))))) | -28.2 kcal/mol | 42.1 °C
GATCATCTGCATGATC ((((((....)))))) | -36 kcal/mol | 46.2 °C
GACTTCGGAAACGAAATC ((.((((....)))).)) | -22.9 kcal/mol | 31.9 °C
GTTCTCGAAAGAGTAAAC ((((((....)))..))) | -12.5 kcal/mol | 27.9 °C
GATCCAACATGGATC ((((((...)))))) | -33.7 kcal/mol | 50.4 °C
GATTTAGAAATAAATC ((((((....)))))) | -18.8 kcal/mol | 34.4 °C
GCTCACGAAAGTGTAGC ((((((....))).))) | -24.6 kcal/mol | 51.5 °C
GGTGACGGAAACGTTGCC ((..(((....)))..)) | -34.3 kcal/mol | 48.1 °C
GACTGAGGAAACTCAGCC (.(((((....))))).) | -16.9 kcal/mol | 43.4 °C
GATCGAGTATTCGATC ((((((....)))))) | -40 kcal/mol | 59.2 °C
GTTTTACGAAAGTACAAC (((.(((....))).))) | -25.8 kcal/mol | 35.5 °C
GAGCTTCCGAAAGGACTC (((..(((....)))))) | -27.4 kcal/mol | 29.2 °C
GAGTACGGAAACGTGCTC (((.(((....))).))) | -48.9 kcal/mol | 53.8 °C
GCGTAGCGAAAGCATCGC (((..((....))..))) | -15.4 kcal/mol | 55.1 °C
GAGGACGAAAGTCTGCTC ((((((....)))..))) | -14.4 kcal/mol | 39.2 °C
GACAGGGCGAAAGCCGTC (((..(((....)))))) | -14.1 kcal/mol | 49.6 °C
GCTGTCCGAAAGGATAGC (((.(((....))).))) | -39.6 kcal/mol | 59.3 °C
GTGACCACGAAAGTGCAC (((..(((....)))))) | -12 kcal/mol | 32 °C
GCGTCCACGAAAGTGCGC (((..(((....)))))) | -23.3 kcal/mol | 48.6 °C
GGCGATGCGAAAGCAGCC (((..(((....)))))) | -19.5 kcal/mol | 58.5 °C
GATCGCTTATGCGATC ((((((....)))))) | -33.8 kcal/mol | 68.1 °C
GTCTGTGGAAACACAGAC (((((((....))))))) | -50.5 kcal/mol | 65.1 °C
GCTAGCGGAAACGTTAGC ((((.((....)).)))) | -34.1 kcal/mol | 51.3 °C

From the array DNA melting data of Ke et al. (doi:10.1101/2024.01.08.574731)
